Rows were chosen to be rich in hits. Some 1.2% of all compounds tested hit in one or more screens of this group.
GAA850 FXN act = FXN promoter activators, primary screen, cell-based, luciferase luminescence, HEK293 lucGAA850 | HEK293 lucGAA850 FXN promoter luciferase reporter, 24 h; percent of 10 µM SAHA response | 0.56% of 360,000 active | AID 540364, 2011 | activation, % at 6 µM;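 active = activation above the average of all compounds screened plus 3 SD, cutoff fixed separately per campaign, cut at about 7.5% in these data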
Lipid droplet = inhibitors of hepatocyte lipid droplet formation, primary screen, imaging, high-throughput imaging, BODIPY stain. AID 1656, 2009. inhibition, % at 6.5 µM. AML12 mouse hepatocytes, oleate lipid droplets. 0.4% of 240,000 active;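 active = lipid droplet intensity inhibited by at least 50%, with more than 500 cells counted; inconclusive = wells with under 300 cells, treated as cytotoxic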
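Assay system: AML12 mouse liver cells | Compound dosing: One dose, 6.5 µM compound | Read-out basis: Droplet intensity reduction, % inhibition | Measured by: Fluorescence imaging, 20x objective, two fields per well | Schedule: Overnight treatment with compound plus oleate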
proCasp7 act = procaspase-7 activators, primary screen, counter-screen for procaspase-3 activator project, biochemical, absorbance, HTS, human | Caspase-7 (Homo sapiens), P55210 | recombinant procaspase-7, Ac-DEVD-pNA absorbance 405 nm; D23A/D198A/D206A triple mutant, cannot self-cleave; scale: DMSO 0, 5 µM enzyme 100 | activation, % at 8.5 µM | 0.093% of 330,000 active;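 active = percent activation above the screen-wide mean plus 3 SD, cut at about 25% in these data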
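System: Procaspase-7 triple mutant (PC-7 D3A); measure: % activation from two-timepoint absorbance difference, scaled to controls; times: 1 h compound preincubation, 2 h substrate cleavage, 25 °C; also added: Ac-DEVD-pNA substrate, 400 µM as added; measured by: Epi-absorbance of released pNA at 405 nm, two timepoints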
proCasp3 act = activators of human procaspase-3 D3A mutant, primary screen, biochemical, absorbance, PC-3 D3A mutant, single concentration; recombinant procaspase-3 D3A, Ac-DEVD-pNA absorbance 405 nm; Caspase-3 (Homo sapiens), P42574; 0.11% of 330,000 active; AID 463141, 2010; activation, % at 8.5 µM;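 active = activation above the mean of all tested compounds plus 3 SD, cut at about 21% in these data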
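material = Procaspase-3 D3A mutant | probe or stimulus = Ac-DEVD-pNA | compound = single dose, 8.5 µM nominal compound, 0.8% DMSO | timing = 1 h preincubation, 2 h reaction | measured by = 405 nm absorbance of p-nitroaniline, reads at 0 and 120 min | benchmarks = DMSO-only low control, 5 µM PC-3 D3A high control | repeats = singlicate, each compound tested once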
Rce1 inhib = yeast Rce1p protease inhibitors, primary screen, biochemical, fluorescence, cell-free homogeneous | CAAX prenyl protease 2 (Saccharomyces cerevisiae (strain ATCC 204508 / S288c)), Q03530 | yeast membranes, quenched prenylated peptide cleavage fluorescence | calls only | 0.27% of 290,000 active | AID 2563, 2010;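 active = fall in fluorescence gain of 50% or more versus controls, with final raw signal at or below 3038400; inconclusive = same 50% fall but final raw signal above 3038400; inactive = fall in fluorescence gain under 50%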
pCIP destab = p/CIP-EGFP fusion destabilizers, primary screen, fluorescence, F442A cells; 16 h; Q05BA5; AID 1984, 2009; decrease of EGFP signal, % at 10 µM; 0.01% of 290,000 active;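 active = EGFP signal decrease of at least 30% at 10 µM or well 3 SD below plate mean, unless failing retest; inactive = the rest, including hits failing retest or dose response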
Target sequence (Q05BA5 1-1403): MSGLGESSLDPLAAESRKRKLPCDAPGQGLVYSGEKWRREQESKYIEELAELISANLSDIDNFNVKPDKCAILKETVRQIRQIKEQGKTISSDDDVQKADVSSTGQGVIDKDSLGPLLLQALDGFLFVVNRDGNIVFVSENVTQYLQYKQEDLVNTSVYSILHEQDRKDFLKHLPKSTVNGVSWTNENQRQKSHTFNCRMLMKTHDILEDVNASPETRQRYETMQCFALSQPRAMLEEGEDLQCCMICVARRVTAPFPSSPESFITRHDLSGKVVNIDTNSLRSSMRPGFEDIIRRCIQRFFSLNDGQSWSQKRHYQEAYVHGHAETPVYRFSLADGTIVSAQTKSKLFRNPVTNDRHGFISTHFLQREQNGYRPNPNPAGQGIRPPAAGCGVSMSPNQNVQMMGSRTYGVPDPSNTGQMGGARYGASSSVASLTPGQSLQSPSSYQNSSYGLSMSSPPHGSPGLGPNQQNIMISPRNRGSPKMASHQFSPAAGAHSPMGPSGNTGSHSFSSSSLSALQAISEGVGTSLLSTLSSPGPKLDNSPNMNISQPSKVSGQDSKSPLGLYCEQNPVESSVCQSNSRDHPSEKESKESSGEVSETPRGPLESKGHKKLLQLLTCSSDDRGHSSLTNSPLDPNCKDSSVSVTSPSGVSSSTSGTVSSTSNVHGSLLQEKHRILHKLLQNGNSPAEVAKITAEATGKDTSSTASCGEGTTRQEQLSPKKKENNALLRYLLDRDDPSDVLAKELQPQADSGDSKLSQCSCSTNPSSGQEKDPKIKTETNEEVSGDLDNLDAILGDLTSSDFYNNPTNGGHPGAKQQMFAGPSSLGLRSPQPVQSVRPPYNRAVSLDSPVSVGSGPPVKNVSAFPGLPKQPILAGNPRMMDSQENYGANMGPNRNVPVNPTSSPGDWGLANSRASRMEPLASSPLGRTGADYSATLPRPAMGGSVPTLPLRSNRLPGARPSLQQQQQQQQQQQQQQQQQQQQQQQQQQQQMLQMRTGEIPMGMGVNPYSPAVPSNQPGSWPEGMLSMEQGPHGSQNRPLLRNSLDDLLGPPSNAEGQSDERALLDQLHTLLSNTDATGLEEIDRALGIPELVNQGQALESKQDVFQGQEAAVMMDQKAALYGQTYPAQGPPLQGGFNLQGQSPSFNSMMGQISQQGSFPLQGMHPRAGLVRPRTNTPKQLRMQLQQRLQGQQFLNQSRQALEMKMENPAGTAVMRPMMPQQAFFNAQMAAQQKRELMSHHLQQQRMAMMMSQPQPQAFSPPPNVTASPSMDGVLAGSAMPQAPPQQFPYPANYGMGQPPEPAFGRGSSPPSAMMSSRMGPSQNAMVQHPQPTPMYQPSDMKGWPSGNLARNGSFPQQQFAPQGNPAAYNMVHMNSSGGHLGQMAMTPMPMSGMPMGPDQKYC
Numbers stand for hits; - = inactive; ? = inconclusive; . = not tested or not shown; + = active, no number.

SMILES	GAA850 FXN act	Lipid droplet	proCasp7 act	proCasp3 act	Rce1 inhib	pCIP destab
Cc1cc(C)n2cc(CSC3=NCCS3)nc2n1	-	.	-	-	+	-
O=C1c2cccc(OCC(=O)N3N=C(c4cccs4)CC3c3ccc(F)cc3)c2CCN1Cc1cccnc1 (centres undefined)	-	-	-	-	+	-
COc1ccc(NC(=O)CN(C)S(=O)(=O)c2ccc3c(c2)c(=O)n(C)c(=O)n3C)cc1	-	-	-	-	-	-
Cc1cccc(OCCN2C(=O)C(=O)c3cc(C)ccc32)c1	-	-	-	-	+	-
O=C(O)CNc1ccccc1C(=O)O	-	-	-	-	+	-
CC(C)NC(=O)C1(C)Cc2c(-c3ccc(N(C)C)cc3)ccnc2O1 (centres undefined)	-	.	.	.	.	.
Cc1cc(C)n2cc(CSc3ncccc3C(=O)O)nc2n1	-	.	-	-	+	-
CCOC(=O)C1CCCN(S(=O)(=O)c2cc3[nH]c(=O)c(=O)[nH]c3cc2C)C1 (centres undefined)	-	-	-	-	+	-
NC(=O)NCCC1=CCCCC1	-	-	-	-	-	-
CN1CCN(CCCNC(=O)c2cc3c(-c4ccc(Cl)cc4)nn(C)c3s2)CC1	-	.	-	-	+	-
Cc1cc(C)n(C(N)=NC(=O)c2ccc([N+](=O)[O-])cc2)n1	-	-	-	-	-	42
COc1cccc(C2NC(=O)NC(C)=C2C(=O)OCC2CCCCC2)c1 (centres undefined)	-	-	-	-	-	-
O=C(Nc1cccc(C(F)(F)F)c1)c1ccc2sc([C@H]3C[C@H](O)[C@@H](CO)O3)nc2c1	-	.	.	.	.	.
CCOc1ccc(C(=O)NCCO)cc1	-	-	-	-	-	-
NS(=O)(=O)c1ccc(N/N=C/c2cn(-c3ccccc3)nc2-c2cccs2)c([N+](=O)[O-])c1	-	-	-	-	-	-
NS(=O)(=O)c1ccc(N/N=C/c2cn(-c3ccccc3)nc2-c2cccs2)cc1	-	-	-	-	+	-
COc1ccc(C2=CC(=O)OC3(CCCCC3)O2)cc1	-	-	-	-	-	-
Cn1cc(Cl)c(C(=O)N/N=C/c2ccc3c4c(cccc24)CC3)n1	8.0	-	-	-	-	-
Cc1cc(C)n(C(N)=NC(=O)c2ccccc2)n1	-	.	.	.	.	.
COc1ccc2cc(C(=O)C3CCCN(C(=O)c4cc(=O)n(C)c(=O)n4C)C3)ccc2c1 (centres undefined)	-	-	-	-	+	-
COc1ccc(-c2nc3ncccc3o2)cc1NC(=O)c1ccco1	-	-	-	-	+	-
CCCC(=O)Nc1nc2ccc(C(=O)OCC)cc2s1	-	-	-	-	-	-
O=C(O)c1cc2c(ccc3ccccc32)oc1=O	-	-	-	-	+	-
Cc1nc(N2CCOCC2)c2cc(-c3ccccc3)sc2n1	-	.	-	-	+	-
COc1cc(NC(=O)CCN2CCN(c3ccccc3OC)CC2)cc(OC)c1	-	.	.	.	.	.
SMILES	GAA850 FXN act	Lipid droplet	proCasp7 act	proCasp3 act	Rce1 inhib	pCIP destab
CCN(Cc1ccccc1)c1ccc(/C=N/N=C(N)N)cc1	-	-	-	-	+	-
O=C(O)c1ccc(N/N=C/c2ccc(-c3ccccc3Cl)o2)cc1	-	-	-	-	+	-
O=C(NCCc1cccnc1)c1cc(COc2ccc(F)cc2Cl)on1	-	-	-	-	+	-
COc1ccc(/C=C/c2nc3ccccc3n2C)cc1	-	-	-	-	+	-
O=C(Nc1ccccc1-c1nc2ccccc2[nH]1)c1ccc(N2C(=O)CCC2=O)cc1	-	.	-	-	+	-
COc1ccc(NS(=O)(=O)c2ccc3oc(=O)c4[nH]c(=O)c(=O)n(C)c4c3c2)cc1	-	-	-	-	+	-
Cc1n[nH]c(=S)n1/N=C/c1ccccc1OCc1ccc(Cl)cc1	8.3	.	-	-	-	-
Cc1cccc(NC(=O)CN2C(=O)N/C(=C\c3cccn3-c3cccc(C(=O)O)c3)C2=O)c1	-	-	-	-	-	-
CS(=O)(=O)Nc1ccccc1C(=O)Nc1cccc(Cl)c1	-	-	-	-	+	-
Cc1cc(-c2ccccc2)n2nc(C)c(C#N)c2n1	-	-	-	-	+	-
O=C(Nc1cc(Cl)cc(Cl)c1)c1coc(=O)c(Br)c1	-	-	-	-	+	-
CC(=O)c1cccc(Nc2nc(-c3cccc([N+](=O)[O-])c3)cs2)c1	8.0	-	-	-	-	-
CC(C)(C)OC(=O)C[C@H]1C/C=C\C[C@H](CC(=O)N[C@H](CO)Cc2ccccc2)C(=O)N2CCC[C@@H]2COC1=O	-	.	-	-	.	.
CCN(c1ccccc1)S(=O)(=O)c1ccc(NC(=O)c2nc(S(C)(=O)=O)ncc2Cl)cc1	-	-	-	-	-	-
CCc1nnc(NC(=O)c2ccc(NS(=O)(=O)c3ccccc3)cc2)s1	-	-	-	-	+	-
COc1cc(/C=N/NC(=O)Nc2cccc3nsnc23)cc(OC)c1OC	-	-	.	.	-	-
COC(=O)[C@H](C(C)C)N(Cc1ccccc1)S(=O)(=O)CCNC1CCCC1	-	.	-	-	.	.
CCC(=O)N(c1nnc(SC(C)C(=O)Nc2ccc(N3CCOCC3)cc2)s1)C1CC1 (centres undefined)	-	.	.	.	.	.
Cc1cc(C)cc(Nc2ccc(C(=O)O)cc2N)c1	-	-	-	-	+	-
CCOC(=O)C1(CCOC)CCN(C(=O)c2sccc2C)CC1	-	-	-	-	+	-
COc1ccc(-c2nc(NC(=O)Cn3cnnn3)sc2C)cc1	-	-	-	-	-	-
CCOc1cc(CNC2CCCC2)ccc1OCc1ccccc1Cl	-	-	-	-	+	-
COc1ccc(C2c3c(ncn(CCN4CCOCC4)c3=N)Oc3ccc4ccccc4c32)cc1 (centres undefined)	-	-	-	-	+	-
CCCCNC(=O)C(CC)Sc1nc2sc(C(=O)OC)c(C)c2c(=O)n1N (centres undefined)	-	.	-	-	+	-
O=C(NCc1ccccc1)c1cc(C2COCCN2S(=O)(=O)c2ccccc2)on1 (centres undefined)	-	.	.	.	.	.
Cn1nccc1C(=O)N1CCCC(N2CCN(Cc3ccc4c(c3)OCO4)CC2)C1 (centres undefined)	-	-	.	.	-	-
CC1=NN(c2ccccc2)C(=O)/C1=C\c1ccc(Br)s1	-	-	-	-	+	-
Cc1cc(C)n(-c2nc3ccccc3nc2Nc2ccc3c(c2)OCO3)n1	-	-	-	-	-	-

Bioassay records (PubChem)
